Compounds with a hit are over-represented: about 2.4% of the library has one in this group of screens.
rRNA inh HTS – inhibits bacterial ribosomal RNA function over humanized ribosomes; E. coli WT GFP vs humanized-ribosome RFP mutants, fluorescence, 24 h; hits give low values; DMSO median 0, no signal -100; GFP signal change (wild-type ribosome), % (concentration not given with the values); 1.6% of 350,000 active;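 active = significant combined selectivity score with lowered wild-type GFP, culture density cut under 30%, mutant RFP and density less affected; inactive = any of these conditions unmet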
LGR2 antag – inhibitors of bursicon-induced Drosophila LGR2 receptor cAMP signaling. HEK293 LGR2, CRE-luciferase, bursicon-stimulated, 4 h. inhibition, % at 9.99 µM. 0.35% of 380,000 active;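 active = drop in luminescence signal, shown as inhibition above about 50% in the replicate tests, limit read from the data, passing the limit was not always enough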;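 note: agonist challenge used bursicon conditioned medium at about half maximal strength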
EWS-Fli block – inhibitors of EWS/Fli oncoprotein transcriptional activity. A673 NR0B1-luciferase reporter, viability-normalised. inhibition, % at 12.6 µM. 0.67% of 350,000 active. AID 651661;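 active = mean inhibition of at least 50% after viability correction, with every replicate also passing that limit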;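 note: firefly luciferase signal divided by Alamar Blue viability fluorescence both relative to DMSO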
E-selectin induc – E-selectin induction on HUVECs; HUVEC E-selectin immunofluorescence imaging; normalized: neutral wells 0, TNF-alpha wells 100; activation, % at 7.58 µM; 0.37% of 260,000 active; AID 686992;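 active = mean E-selectin-positive cell signal at least 10% of the positive control, reached in at least 60% of replicates, without over 20% cell loss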
Target sequence (P16581 whole entry, looked up): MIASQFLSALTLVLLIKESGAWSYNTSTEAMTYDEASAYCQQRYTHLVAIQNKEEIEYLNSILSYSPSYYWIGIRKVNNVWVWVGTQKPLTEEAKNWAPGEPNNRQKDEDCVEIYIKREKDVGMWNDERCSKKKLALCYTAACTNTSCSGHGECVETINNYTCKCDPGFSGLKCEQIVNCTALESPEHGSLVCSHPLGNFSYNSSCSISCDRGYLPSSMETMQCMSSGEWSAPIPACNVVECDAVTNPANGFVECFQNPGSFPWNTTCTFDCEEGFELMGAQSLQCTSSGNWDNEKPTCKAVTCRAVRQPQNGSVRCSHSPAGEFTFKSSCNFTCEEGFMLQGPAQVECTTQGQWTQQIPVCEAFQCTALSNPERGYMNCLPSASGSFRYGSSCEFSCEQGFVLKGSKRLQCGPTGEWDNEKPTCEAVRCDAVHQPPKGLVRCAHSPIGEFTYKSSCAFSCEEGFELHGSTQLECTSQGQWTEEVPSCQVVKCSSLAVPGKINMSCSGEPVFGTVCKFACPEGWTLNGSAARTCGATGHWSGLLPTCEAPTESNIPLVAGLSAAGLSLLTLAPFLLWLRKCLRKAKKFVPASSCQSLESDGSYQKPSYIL
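Material: HUVEC primary endothelial cells; Amount: 3,000 cells per well; Dosing: single concentration; Medium: EGM-2 growth medium on 0.1% gelatin-coated wells; Read-out basis: percent E-selectin-positive cells; Signal: immunofluorescence imaging; Control set: TNF-alpha, DMSO.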
DNA binder FP – DNA binding small molecules. AC35, µM (series often up to 68 µM), without a hit: top-dose activity change, negative = DNA binding. salmon sperm DNA acridine orange fluorescence polarization. AID 720586. 2% of 640 active. shares compounds with EWS-Fli block;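 active = fitted curve reaches a 35% signal fall AC35 below twice the sample's top valid tested dose, actives reach about 48 µM in these data; inactive = the rest, including activity in the rising direction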;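 note: lower polarization ratio signals compound binding to DNA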
* marks the source's active call; other numbers are inactive results; / = no result given; ! = not active in a repeat.

SMILES	rRNA inh HTS	LGR2 antag	EWS-Fli block	E-selectin induc	DNA binder FP
CCOC(=O)C1=C(C)N(C[C@@H]2CC[C@@H](Cc3ccc4cc(OC)ccc4c3)O2)C(=O)NC1c1ccc(OC)cc1 (stereo not given in full)	3	17	-11	-2	/
CN1CCN(C(c2ccccn2)c2cc(Cl)c3cccnc3c2O)CC1 (stereo not given)	-53	13	27	/	/
Brc1ccc(CSc2nnc(-c3ccco3)o2)cc1	-22*	-26	82*	/	-3%
C/C(=N/NC(=O)CCc1ccccc1)c1ccc2c(c1)OCO2	2	-8	-9	0	/
N#C[C@H]1[C@H](c2ccc(-c3ccccc3F)cc2)[C@@H](CO)N1C(=O)Cc1ccccc1	-30	-26	62*	0	11%
C[C@@H]1CCCCO[C@@H](CN(C)C(=O)Cc2ccccc2)[C@@H](C)CN([C@@H](C)CO)C(=O)c2cc(NC(=O)CCC(F)(F)F)ccc2O1	2	2	0	/	/
C[C@@H]1CCCCO[C@@H](CN(C)S(=O)(=O)c2ccc(F)cc2)[C@H](C)CN([C@H](C)CO)C(=O)c2cc(NC(=O)CCCN(C)C)ccc2O1	-1	17	0	0	/
CCn1c(C)cc(C(=O)CN2C(=O)c3ccccc3S2(=O)=O)c1C	5	72*	78*	-1	3%
CC[n+]1ccccc1/C=C/c1ccc(N(C)C)cc1	79	31	24	/	/
Cc1ccsc1C(=O)OCC(=O)c1cc(C)n(C)c1C	-2	71*	63*	-1	-11%
COc1ccccc1NC(=O)Nc1ccc(-n2ccc(C(F)(F)F)n2)cc1	-16	-87	-87	/	/
CCc1cccc2c(C(=O)CN3C(=O)NC4(CCCCC4)C3=O)c[nH]c12	6	-3	51*	2	9%
C[C@@H]1CN([C@@H](C)CO)C(=O)c2cc(NC(=O)Nc3ccccc3)ccc2O[C@@H]1CN(C)Cc1ccc(C(=O)Nc2ccccc2N)cc1	-11	8	58*	8	5%
COc1ccccc1NC(=O)N1CCCCN2[C@H](CO)[C@@H](c3ccc(C#Cc4ccccc4)cc3)[C@H]2C1	-34	9	/	-1	/
CC(=O)N(C)C[C@H]1Oc2ncccc2C(=O)N(C)C[C@H]1C	2	/	/	/	/
CC(=O)N1CC2(C1)[C@H](c1ccc(-c3cccc(F)c3)cc1)[C@@H](CO)N2CC1CCCC1	-36	2	-5	0	/
O=C(Nc1ccc2c(c1)OCO2)N1C[C@@H]2N[C@H](C1)C2c1ccc(C=Cc2ccccc2)cc1 (stereo not given in full)	-60	16	65*!	0	-5%
COCCNC(=O)C[C@H]1CC[C@@H](NC(=O)NC2CCCC2)[C@H](CO)O1	0	-6	4	0	/
C/C(=C\c1ccccc1)C(=O)N1CCC=CC1=O	/	/	55*	/	-3%
Nc1ccc(Cn2ccc3c4c(N)nc(N)nc4ccc32)cc1	-57	27	70*	0	-1%
O=C(CCl)N(c1ccccc1)c1ccccc1	6	12	40	/	/
O=c1c2ccccc2nc(/C=C/c2cc(Br)ccc2O)n1CCCO	-12	26	53*	0	2%
Cc1cc(SCC#N)n2nc(C)c(-c3ccccc3)c2n1	3	-6	/	/	/
Cc1ccc(CCNS(=O)(=O)c2ccc3c(c2)NC(=O)CCS3)cc1	-8	-6	/	0	/
C[C@H](NC(=O)N(C)C[C@@H]1OCc2ccccc2-c2c(n(C)c3ccccc23)C(=O)N([C@H](C)CO)C[C@@H]1C)c1ccccc1	-1	31	6	0	/
S=C(Nc1ccccc1)N1CCc2ccccc21	17	-22	1	/	/
O=C1Nc2cc(C(=O)NCCN3CCCCCC3)ccc2S/C1=C\c1ccccc1	-1	-3	60*	/	-1%
O=C(Nc1ccccc1Cl)N1C[C@@H]2[C@H](c3ccccc31)[C@@H](CO)N2C(=O)c1cccnc1	0	-2	-2	0	/
